Test [1] has as its system MCF7. As to the kind of experiment: Antiproliferative activity against MCF7 cells after 72 hrs. In kind it is functional, cell-based. The conditions noted are these: Homo sapiens, MCF7, 72 h. The essentials: (§1)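 Seeded at 2000 cells/well and left to attach overnight at 37 °C, 5% CO2. MCF-7 cells kept in 1:1 DMEM:Ham's F-12 with non-essential amino acids, 2 mM L-glutamine, pen/strep and 10% FBS. SkBr3 cells kept in McCoy's 5A with the same supplements. Compounds added over a range of concentrations in DMSO (1% final). After 72 h, viable cells counted by MTS/PMS. 1% DMSO wells set as 100% proliferation.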

Test [2] has as its system SK-BR-3. In words: Induction of Hsp90-dependent Her2 protein degradation in Skbr3 cells after 24 hrs by ELISA. In kind it is functional, cell-based. The conditions noted are these: Homo sapiens, SK-BR-3, 24 h. In short, it runs like this: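 SkBr3 cells seeded at 3000/well and attached overnight, then exposed to compounds at varying concentrations for 24 h. Cell number checked under the microscope against DMSO wells. Cells then washed, fixed and permeabilized in −20 °C methanol, and blocked with 5% BSA/PBST. Probed overnight at 4 °C with rabbit anti-Her2 (1:500), then with HRP anti-rabbit IgG (1:1000) for 2 h. Read by chemiluminescence.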
Background: An ELISA detects its analyte on a solid surface through an enzyme-linked reagent.

Test [3] relates to SK-BR-3. As to the kind of experiment: Antiproliferative activity against SkBr3 cells after 72 hrs. In kind it is functional, cell-based. The conditions noted are these: Homo sapiens, SK-BR-3, 72 h. In short, it runs like this: as §1
Test [4] in a line: (§2) Inhibition of Hsp90-dependent luciferase renaturation in rabbit reticulocyte after 30 mins by luciferase refolding assay. On the set-up: species or system Oryctolagus cuniculus. The essentials: (§3)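 Luciferase in stability buffer (0.5 mg/mL) heat-denatured at 41 °C for 10 min. Compound in DMSO (1 μL) mixed with cold mix (Tris pH 7.7, Mg(OAc)2, KCl, ATP, creatine phosphate), creatine phosphokinase and denatured luciferase. Started with rabbit reticulocyte lysate diluted in 20 mM Tris-HCl pH 7.4/75 mM KCl. Ran 30 min at 25 °C, then luciferin/ATP buffer added and light read over 10 s. IC50 taken against DMSO control. Triplicates, at least two experiments.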

The species named for a further test is Oryctolagus cuniculus. Described as §2. The essentials: as §3
Test [5] deals with MCF7. As to the kind of experiment: Induction of AKT degradation in MCF7 cells. It counts as functional, cell-based. The conditions noted are these: Homo sapiens. In short, it runs like this:
(§4)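 MCF-7 cells seeded at 1×10^6 per dish and attached overnight. Compound added at varying concentrations for 36 h at 37 °C, 5% CO2. Client protein loss assessed by western blot. Controls: GA 500 nM and DMSO.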

Test [6] has as its system MCF7. In words: Induction of Raf1 degradation in MCF7 cells. The conditions noted are these: Homo sapiens. It counts as functional, cell-based. The essentials: as §4
Test [7] concerns MCF7. In words: Induction of Her2 degradation in MCF7 cells. In kind it is functional, cell-based. The conditions noted are these: Homo sapiens. The essentials:
as §4

Calls of active or inactive are those of the source. The rule behind the calls is not given here. Bounds are passed on as bounds.

From ChEMBL document CHEMBL1146364, “High-throughput assay for the identification of Hsp90 inhibitors based on Hsp90-dependent refolding of firefly luciferase” (Bioorg Med Chem, 2007) come the findings set out here.

Consider `Cc1nc(N)sc1-c1csc(Nc2ccccc2)n1`, for which the half-inhibitory concentration (IC50) (commonly the concentration that inhibits the measured activity by half) was 44 µM with MCF7 [1], 61 µM with SK-BR-3 [2], 55 µM in the test with SK-BR-3 [3] and 15 µM in test [4].
Consider `O=C(CSc1nnnn1-c1ccc(F)cc1F)Nc1ccc2c(c1)OCCO2`, for which the 50% inhibitory concentration (IC50) with MCF7 [1] was more than 100 µM; in the test on SK-BR-3 [2], more than 100 µM; in the test on SK-BR-3 [3] it was more than 100 µM; in test [4], 4.4 µM.
In the case of `CCOc1ccccc1NC(=O)CSc1ccccn1`, the 50% inhibitory concentration (IC50) with MCF7 [1], in the test with SK-BR-3 [2] and in the test on SK-BR-3 [3] was more than 100 µM in each case. In the test filed under Oryctolagus cuniculus, the outcome was inactive.
On to `CSc1nnc2c(n1)OC=Nc1ccccc1-2`, for which the IC50 is more than 100 µM with MCF7 [1], more than 100 µM in the test with SK-BR-3 [2], more than 100 µM with SK-BR-3 [3] and 15 µM in test [4].
`Oc1c(C(Nc2cccc(Cl)c2)c2ccncc2)ccc2cccnc12` (stereo unspecified): the half-inhibitory concentration (IC50) came to 4 µM with MCF7 [1], 33 µM with SK-BR-3 [2], 23 µM in the test on SK-BR-3 [3] and 36 µM in test [4].
The matching figures for `CCc1ccc(O)c(/N=C/c2cccc(C)c2O)c1`: 25 µM, 8.9 µM, 9 µM and 7 µM.
The matching figures for `CCNC(=O)c1c(N)sc2c1CCCCC2`: 93 µM, 44 µM, 76 µM and 23 µM.
The matching figures for `CC1=NN(c2ccc(Cl)cc2)C(=O)C1`: more than 100 µM, more than 100 µM, more than 100 µM and 2.1 µM.
For `COc1ccc(C(=O)/C=C(\C)Nc2ccccc2O)cc1`, the IC50 is more than 100 µM with MCF7 [1], 21.3 µM with SK-BR-3 [2], 25 µM in the test with SK-BR-3 [3] and 15 µM in test [4].
For `COc1ccc(/C=C2/SC(=O)NC2=O)cc1OC`, in that order: more than 100 µM, more than 100 µM, more than 100 µM and 190 µM.
For the compound `CCOC(=O)Oc1ccc2c(c1)C(C)=CC(C)(C)N2`, the outcome in the test with MCF7 [5], in the test on MCF7 [6] and in the test with MCF7 [7] was Active. The 50% inhibitory concentration (IC50) with MCF7 [1] stood at 3 µM; in the test with SK-BR-3 [2], 4.4 µM; with SK-BR-3 [3] it was 2.4 µM; in test [4], 16 µM.
With `Cc1c(Cc2ccccc2)sc(NC(=O)c2ccc([N+](=O)[O-])cc2)c1C(N)=O`, the IC50 with MCF7 [1] was determined as 41 µM; in the test with SK-BR-3 [2], 64 µM; in the test with SK-BR-3 [3] it was 55 µM. Besides, the result in the test filed under Oryctolagus cuniculus was inactive.
Take `C=CCOc1ccccc1/C=C1\C(=O)N(c2cccc(Cl)c2)N=C1C`: the IC50 was 34 µM with MCF7 [1], 51.6 µM in the test on SK-BR-3 [2], 39 µM in the test with SK-BR-3 [3] and 4.5 µM in test [4].
The matching figures for `N#CC1=C(N)N2C(=C(C#N)C1c1cccs1)Sc1ccccc12` (stereo unspecified): more than 100 µM, 67 µM, 42 µM and 13 µM.
The matching figures for `COc1ccccc1CNC(=O)c1ccc(C)cc1`: more than 100 µM, more than 100 µM, more than 100 µM and 22 µM.
Turning to `Oc1ccc(O)c(SCCCCN2CCOCC2)c1`, the IC50 in the test with MCF7 [1] turned out to be 19 µM; in the test with SK-BR-3 [2], 4.7 µM; in the test on SK-BR-3 [3] it was 7.8 µM; in test [4], 120 µM.
For `Nc1ncc(-c2cccs2)s1`, in that order: more than 100 µM, more than 100 µM, more than 100 µM and 55 µM.
The matching figures for `Cc1ccc(Nc2cc(C)c(O)c(C)c2)cc1`: 9.1 µM, 10.9 µM, 15 µM and 6.7 µM.
With `CCOc1ccc(Nc2nc(-c3sc(NC(C)=O)nc3C)cs2)cc1`, the result in the test on MCF7 [5], in the test on MCF7 [6] and in the test with MCF7 [7] was Active. Also, the IC50 turned out to be 2.1 µM in the test with MCF7 [1], 12.5 µM with SK-BR-3 [2], 15 µM with SK-BR-3 [3] and 1.9 µM in test [4].
On to `Cc1cc2nn(-c3ccc(Cl)cc3)nc2cc1NC(=O)C(C)C`, for which the IC50 with MCF7 [1] was more than 100 µM; with SK-BR-3 [2], more than 100 µM; in the test on SK-BR-3 [3], more than 100 µM; in test [4] it was 0.12 µM.
